A selection: hits, their analogues and other compounds. The true share with any hit is near 2%.
ABHD4 inh: inhibits mouse alpha/beta hydrolase domain 4; inhibition, % at 8.92 µM; AID 720543; 370,000 tested, 0.54% active; Q8VD66; purified mABHD4, FP-Rh probe fluorescence polarization;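 active = inhibition exceeding the mean over every tested compound plus 3 SD, cut at about 30% in these data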
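Assay system: mABHD4 protein; medium: HEPES pH 7.0, NaCl, Pluronic buffer; dosing: 8.92 µM, single dose; schedule: 45 min + 60 min at 25 °C; signal: FP readout, ex 525 nm / em 598 nm; read-out: normalized percent inhibition of probe labeling; repeats: single replicate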
TDP2 inh: blocks human TDP2 phosphodiesterase activity; 370,000 tested, 0.34% active; O95551; inhibition, % at 12.8 µM; recombinant TDP2, T5PNP hydrolysis, p-nitrophenol absorbance 415 nm;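 active = inhibition above the mean of all tested compounds plus 3 SD, set per campaign, cut at about 25% in these data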
Target sequence (O95551 whole entry, looked up): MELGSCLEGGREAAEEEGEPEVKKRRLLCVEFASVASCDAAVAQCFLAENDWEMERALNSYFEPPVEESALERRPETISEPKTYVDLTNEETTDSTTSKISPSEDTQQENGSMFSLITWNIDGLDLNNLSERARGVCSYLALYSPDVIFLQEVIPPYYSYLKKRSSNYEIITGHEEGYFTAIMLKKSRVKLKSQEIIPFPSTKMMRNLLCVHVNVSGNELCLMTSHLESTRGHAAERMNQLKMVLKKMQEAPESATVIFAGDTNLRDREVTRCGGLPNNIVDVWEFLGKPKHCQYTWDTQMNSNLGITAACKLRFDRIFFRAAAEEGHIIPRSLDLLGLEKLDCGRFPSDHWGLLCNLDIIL
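Read-out basis: percent inhibition. System: recombinant human TDP2. Buffer or medium: Mg2+-containing Tris-HCl buffer, pH 7.5. Repeats: single replicate. Timing: reaction 2 h, 37 °C. Benchmarks: high control without enzyme, low control DMSO plus TDP2. Probe or stimulus: 5 mM T5PNP. Doses: 12.8 µM only. Measured by: epi absorbance of p-nitrophenol freed from T5PNP by hydrolysis.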
TCR-CD3 inh: blocks the human TCR-CD3 interaction. TAMRA-labeled TCR probe fluorescence, biochemical. inhibition, % at 9.4 µM. 360,000 tested, 0.37% active; in the data active = inhibition above about 19%;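 note: recombinant mutant TCR 2C K166C tagged with TAMRA read by polarization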
SIAE inh: blocks human sialic acid acetylesterase; Q9HAT2; AID 1053197; inhibition, % at 9.66 µM; 370,000 tested, 0.69% active; SIAE FP-Rh probe binding, fluorescence polarization;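 active = inhibition above a cutoff: mean of compounds within the control limits plus 3 SD of those, cut at about 17% in these data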
PAD4 inh: PAD4 (human) enzyme inhibition; 330,000 tested, 0.41% active; recombinant PAD4, RCA probe fluorescence polarization; inhibition, % at 6.36 µM; Q9UM07;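 active = percent inhibition above a cutoff equal to the mean of all tested compounds plus 3 SD, cut at about 15% in these data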
HTRA1 inhibitor: inhibitors of human serine peptidase HTRA1. AID 504803. recombinant HTRA1, FP-rhodamine activity-based probe, fluorescence polarization. inhibition, % at 5.96 µM. 340,000 tested, 0.5% active. Q92743; in the data active = inhibition above about 36%
mABHD4 conf: ABHD4 (mouse) inhibition, FP confirmation. purified mABHD4, FP-Rh probe fluorescence polarization. inhibition, % at 8.92 µM. 1,800 tested, 55% active. AID 720658. shares compounds with ABHD4 inh;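 active = mean inhibition across replicates above the hit cutoff set in the primary screen, cut at about 30% in these data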
Each line names hits and unclear results; the compound was inactive in the other large screens (follow-up assays come after a bar, where shown).

CCOC(=O)[C@]12CCCCC/C=C\1N(Cc1ccc(OC)cc1)C(=O)[C@H]2CC(=O)NCCCOC	none (no result: TCR-CD3 inh, PAD4 inh, HTRA1 inhibitor)
C/C(=N\Nc1nc2ccccc2[nH]1)c1ccc(N2CCOCC2)cc1	ABHD4 inh 33 | mABHD4 conf 30
N=c1n(CCN2CCCCC2)c2ccccc2n1CC(=O)c1cccs1	ABHD4 inh 43 | mABHD4 conf inactive
CS(=O)(=O)c1ccccc1C(=O)Nc1ccc(-c2nc3ccccc3[nH]2)cc1	none
C/C(=N\Nc1nc2ccccc2[nH]1)c1ccc(Cl)s1	ABHD4 inh 31 | mABHD4 conf inactive
O=C(NCCCN1CCOCC1)c1cc(S(=O)(=O)N2CCCCC2)ccc1Cl	none (no result: PAD4 inh)
COC(=O)c1ccc(C2N=C(c3cccs3)CC(c3ccccc3O)N2)cc1 (centres undefined)	ABHD4 inh 36 | mABHD4 conf inactive
COC(=O)[C@@]1(Cc2ccc(F)cc2)[C@H]2c3cc(C(=O)N4CCCC4)n(Cc4ccc(S(C)(=O)=O)cc4)c3C[C@H]2CN1C(=O)c1ccccc1	none (no result: PAD4 inh, HTRA1 inhibitor)
Cc1[nH]c2ccccc2c1C1=CC(=O)C=CC1=O	ABHD4 inh 78 (no result: PAD4 inh) | mABHD4 conf 81
Cc1cn(-c2cccnc2)c(C)c1CNC[C@H]1O[C@@H](n2cnc3c(N)ncnc32)[C@H](O)[C@@H]1O	none
COc1cccc(/C=N/Nc2snc(SC)c2C#N)c1O	ABHD4 inh 33 | mABHD4 conf inactive
CC(=O)N1CCC(=NNc2nc3ccccc3[nH]2)CC1	ABHD4 inh 30 (no result: HTRA1 inhibitor) | mABHD4 conf inactive
Oc1ccc2[nH]cc(CCc3ccccc3)c2c1-c1ccccc1	ABHD4 inh 33 (no result: TCR-CD3 inh, PAD4 inh, HTRA1 inhibitor) | mABHD4 conf inactive
Cc1cccc(NS(=O)(=O)c2ccc3c(c2)CCC(=O)N3)c1	none
CCN(CC)c1ccc(C(=O)NNC(=O)C2CSC3(C)CCC(=O)N23)cc1 (centres undefined)	ABHD4 inh 39 | mABHD4 conf inactive
COc1cccc(CNS(=O)(=O)c2c(C)nc3sccn3c2=O)c1	ABHD4 inh 65 | mABHD4 conf inactive
Cn1c(=O)c2c(ncn2CC2OCCO2)n(C)c1=O	none
CCOc1ccc2[nH]c(C(=O)N/N=C/c3ccc(OC)cc3)cc2c1	none (no result: PAD4 inh)
Cc1c(/C=N\NC(=O)C2COc3ccccc3O2)c2ccccc2n1C (centres undefined)	none
COc1ccc(OC)c(NC(=O)C(=O)N/N=C(\C)CC(=O)Nc2ccc(Cl)cn2)c1	none
O=C(OC12CCCN(C1)/C(=C/c1ccncc1)C2)c1cccc(F)c1 (centres undefined)	none (no result: TCR-CD3 inh, PAD4 inh, HTRA1 inhibitor)
Cc1ccc(S(=O)(=O)Nc2nc3ccc(N)cc3s2)cc1	ABHD4 inh 49 | mABHD4 conf inactive
COC(=O)C1=C(C)N(Cc2cccc(C(F)(F)F)c2)C(=NCc2ccc(C(F)(F)F)cc2)NC1c1ccc(F)cc1 (centres undefined)	ABHD4 inh 35 (no result: PAD4 inh, HTRA1 inhibitor) | mABHD4 conf 44
O=C1c2ccc3c4c(ccc(c24)C(=O)N1c1ccc2ccccc2c1)CC3	none
CCCCN1Cc2c(nc3cc(-c4ccco4)[nH]n3c2=O)C1=O	ABHD4 inh 35 | mABHD4 conf inactive
CC1=C(C#N)C(c2ccccc2)C2=C(N1)c1ccccc1C2=O (centres undefined)	none
Nc1[nH]c(C(=O)c2ccc(Br)cc2)c(-c2ccc(F)cc2)c1C(=O)NCCc1c[nH]c2ccccc12	ABHD4 inh 33 (no result: PAD4 inh, HTRA1 inhibitor) | mABHD4 conf inactive
O=C(NCCc1ccccc1)c1ccc(S(=O)(=O)N2CCCCC2)cc1	none (no result: PAD4 inh)

Compound activity deposited in PubChem BioAssay by The Scripps Research Institute Molecular Screening Center.
